From PubChem
A selection: hits, their analogues and other compounds. The true share with any hit is near 1.6%.
PKA-R1A activ – activators of PKA-R1A holoenzyme, primary screen, biochemical, fluorescence polarization, Cy5-IP20, bovine R1A, mouse PKAc | PKA-R1A dissociation; scaled: DMSO 0%, 113 µM cGMP 100% | activation, % at 11.4 µM | 340,000 tested, 0.083% active;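 active = percent activation above the mean of all tested compounds plus 3 SD, cut at about 19% in these data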;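 note: higher means more PKAc released from R1A so a rise in polarization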
ATG4B inhibitor – ATG4B protease inhibitors, primary screen, biochemical, fluorescence, uHTS | inhibition, % at 8.33 µM | ATG4B cleavage of LC3-PLA2, NBD-HPC fluorescence, 1 h | 340,000 tested, 0.51% active | Cysteine protease ATG4B (Homo sapiens), Q9Y4P1 | AID 504462, 2011; in the data active = inhibition above about 40%
T cell modulator – modulators of CD8 T cell-vesicle binding, primary screen, mouse 2C CD8+ T cells, flow cytometry; 2C CD8+ T cell-vesicle binding; hits give low values; response (vesicle binding), % at 7 µM; 330,000 tested, 0.068% active; AID 2052, 2009;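 active = response, share of CD8 T cells binding vesicles, and their 90th percentile fluorescence all below set limits, cut at about 80% in these data, passing the limit was not always enough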;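 note: values below 100% mean blocked vesicle binding to the CD8+ T cells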
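material = purified 2C TCR transgenic mouse naive CD8+ T cells | controls = Unloaded micro-vesicles (low), QL9 vesicles with 0.7% DMSO (high) | detection = cytometric PE anti-B7-1 and Alexa647 anti-CD8 signals after 1% paraformaldehyde fixation | incubation = binding step 1.5 h, 37 °C, antibody labelling 20 min, ice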
PfG6PD inh – PfG6PD enzyme inhibitors, primary screen, biochemical, fluorescence intensity, uHTS; glucose-6-phosphate dehydrogenase-6-phosphogluconolactonase (Plasmodium falciparum 3D7); PfGluPho enzyme, NADPH resazurin-diaphorase fluorescence; inhibition, % at 20 µM; 350,000 tested, 0.78% active;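 active = inhibition reaching at least a set limit at 20 µM in the primary screen, cut at about 59% in these data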
HKDC1 inhibitor – HKDC1 hexokinase inhibitors, primary screen, biochemical, fluorescence, uHTS; Q2TB90; recombinant HKDC1, G6PDH/diaphorase resazurin coupled fluorescence; inhibition, % at 20 µM; 340,000 tested, 0.16% active; AID 493160, 2011;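 active = inhibition above about 35% when tested at 20 µM, limit read from the data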
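test system = in-house recombinant HK5 (HKDC1) enzyme | amount = HKDC1 at 5 µg/mL | control set = DMSO-enzyme wells negative, buffer-substituted wells positive | compound = one dose of 20 µM, 1% DMSO | schedule = reaction time 90 min, room temperature, protected from light | technique = resorufin fluorescence at 613 nm | reagent = glucose with 1 mM ATP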
PKA-R2B activ – activators of PKA-R2B holoenzyme, primary screen, biochemical, fluorescence polarization, Cy5-IP20, human. 340,000 tested, 0.079% active. PKA-R2B holoenzyme dissociation; R2B truncated from residue 108, S112A mutant; 0% DMSO only, 100% 113 µM cGMP. activation, % at 11.4 µM;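 active = activation above a cutoff set at the mean over all compounds plus 3 SD, cut at about 18% in these data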;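 note: higher means more holoenzyme dissociation and a rise in polarization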
ATG4B conf – ATG4B protease inhibitors, retest, confirmation, biochemical, fluorescence, single concentration | ATG4B protease fluorescent substrate cleavage assay | shares compounds with ATG4B inhibitor | 320 tested, 92% active | inhibition, % at 8.33 µM; in the data active = inhibition above about 39%
PLA2 counter – PLA2 enzyme inhibition, counter-screen for ATG4B inhibitor project, biochemical, single concentration, uHTS hits; AID 588402, 2011; inhibition, % at 8.33 µM; shares compounds with ATG4B inhibitor; purified PLA2, NBD-C6-HPC fluorescence, 45 min; 1,600 tested, 66% active; in the data active = inhibition above about 50%
Target sequence (P04054 whole entry, looked up): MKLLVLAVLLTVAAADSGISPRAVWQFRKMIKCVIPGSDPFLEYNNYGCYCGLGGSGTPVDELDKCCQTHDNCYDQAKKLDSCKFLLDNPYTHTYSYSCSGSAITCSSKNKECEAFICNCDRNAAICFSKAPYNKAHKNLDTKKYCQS
Of the large screens only hits and unclear results are named; the others gave an inactive call (follow-up assays come after a bar, where shown).

Cc1ccc(-c2csc(N/N=C/c3ccco3)n2)cc1	ATG4B inhibitor 41 | PLA2 counter inactive
O=C(COc1ccccc1[N+](=O)[O-])Nc1ccccc1N1CCCC1	ATG4B inhibitor 49.7 | PLA2 counter 57.6
O=C1C2C3C=CC(C3)C2C(=O)N1/N=C/c1cn(Cc2ccc(F)cc2)c2ccccc12 (stereo not drawn)	ATG4B inhibitor 48 | PLA2 counter 70
CCN(CC)CCCN1C=C2C(=O)C(C)(OC(=O)CCC(=O)OC)C(=O)C(Br)=C2C=C1c1ccc(OC)cc1 (stereo not drawn)	none
CCCCNc1nc(N)nc(-c2cc(Cl)ccc2O)n1	ATG4B inhibitor 45.8 | PLA2 counter 50.3
CC(C)C[C@H](NC(=O)N1CCn2c1nc1ccccc12)C(=O)N[C@H](Cc1ccccc1)C(=O)O	none
COc1ccc(-c2nc(CS(=O)(=O)CC(=O)NCCCN3CCN(C)CC3)c(C)o2)cc1	none
OC(c1cc(-c2ccc(Cl)cc2)nc2ccccc12)C1CCCCN1 (stereo not drawn)	ATG4B inhibitor 42 | PLA2 counter 52
C[C@H](CO)N1C[C@H](C)[C@@H](CN(C)C(=O)Nc2ccc(F)cc2)Oc2cc(Br)ccc2S1(=O)=O	none (no result: ATG4B inhibitor, T cell modulator, HKDC1 inhibitor)
CCCOc1cccc(C(=O)N/N=C/c2coc3ccccc3c2=O)c1	ATG4B inhibitor 42.8 | PLA2 counter 73.8
C(=N\Nc1nc(-c2ccccc2)cs1)/c1ccco1	none
CCOC(=O)C(C)Sc1nc(N2CCOCC2)c2c(c1C#N)CC(C)(C)OC2 (stereo not drawn)	none (no result: PKA-R1A activ, PKA-R2B activ)
Cc1[nH][nH]c(=O)c1C(c1ccc(Cl)cc1)c1c(C)[nH][nH]c1=O	none
Cn1cccc1C(=O)NC(=O)COC(=O)c1cc(S(=O)(=O)N2CCCCC2)ccc1Cl	ATG4B inhibitor 51 (no result: PKA-R1A activ, PKA-R2B activ) | PLA2 counter 52
O=C(O)CN1C(=O)/C(=C\c2cc(Br)ccc2OCc2ccc(F)cc2)SC1=S	none
CCC1NC(=O)c2cc3ccccc3cc2-n2c1nc1cc(OC)c(OC)cc1c2=O (stereo not drawn)	none (no result: ATG4B inhibitor, T cell modulator, HKDC1 inhibitor)
Nc1nnc(Cc2ccc(Cl)cc2Cl)s1	ATG4B inhibitor 71 | PLA2 counter 76
CN(C(=O)C=Cc1ccccc1)c1ccccc1	none (no result: T cell modulator)
CC(C#N)Sc1ncnc2sc3c(c12)CCC3 (stereo not drawn)	ATG4B inhibitor 49 | PLA2 counter inactive
CN(C)c1cc2c(cc1NC(=O)c1ccccc1Cl)n(C)c(=O)n2C	none
O=C(Nc1nc(-c2ccccc2)cs1)c1ccccc1NS(=O)(=O)c1ccc(F)cc1	ATG4B inhibitor 54 | PLA2 counter 62
C=CCN(Cc1cccc(OC)c1OC)C(=O)Oc1ccccc1	none
O=C(c1ccc2c(=O)n(Cc3ccc4c(c3)OCO4)c(=S)[nH]c2c1)N1CCCCC1	ATG4B inhibitor 54.9 | PLA2 counter inactive
CCOC(=O)C(=NC1CCCCC1)NNc1cccc(C(F)(F)F)c1	none
COc1cc2c(cc1NC(=O)COC(=O)[C@@H](NS(=O)(=O)c1cccc(Cl)c1)C(C)C)oc1ccccc12	ATG4B inhibitor 47 | PLA2 counter 63
Cc1ccc(N/C(N)=N/c2nc(C)cc(C)n2)cc1	none
Cc1ccccc1/C=C1\CCCc2ccccc2C1=O	ATG4B inhibitor 52.7 | PLA2 counter 61.1
